# Data as given in ChEMBL document CHEMBL3632503, “Antiproliferative and antiplasmodial compounds from selected Streptomyces species” (Bioorg Med Chem Lett, 2015).
# Key:
# [1] = tested on: Plasmodium falciparum; assay: Antiplasmodial activity against Plasmodium falciparum Dd2 assessed as growth inhibition after 72 hrs by SYBR Green I dye based assay; type: functional, organism-based; conditions: Dd2, 72 h
# Outline: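 Ring-stage parasite cultures at 1% hematocrit and 1% parasitemia, grown 72 h at 37 °C with increasing drug concentrations under 5.05% CO2/4.93% O2/90.2% N2. Viability read by DNA quantitation with SYBR Green I in lysis buffer (0.4 µL dye per mL lysis buffer). IC50 from nonlinear regression curve fitting.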
# [2] = tested on: A2780; assay: Antiproliferative activity against human A2780 cells after […] by Alamar Blue assay; type: functional, cell-based
# [3] = tested on: A2058; assay: Antiproliferative activity against human A2058 cells after 96 hrs by CellTitre-Glo luminescent assay; type: functional, cell-based; conditions: A2058, 96 h
# [4] = tested on: A2058; assay: Selectivity ratio of IC50 for human A2780 cells to IC50 for human A2058 cells; type: functional
# [5] = Antiproliferative activity against human H522-T1 cells after 96 hrs by CellTitre-Glo luminescent assay; type: functional, cell-based; conditions: H522-T1, 96 h
Compound,IC50 [1],IC50 [2],IC50 [3],Ratio IC50 [4],IC50 [5]
Cn1c(=O)/c(=C/c2ccccc2)[nH]c(=O)/c1=C/c1ccccc1,6570 nM,–,–,–,–
CC[C@H]1C[C@@H]2CC[C@@H](O2)[C@@H](C)C(=O)O[C@H](C)C[C@H]2CC[C@H](O2)[C@H](C)C(=O)O[C@@H](CC)C[C@@H]2CC[C@@H](O2)[C@@H](C)C(=O)O[C@H](C)C[C@H]2CC[C@H](O2)[C@H](C)C(=O)O1 [DINACTIN],–,260 nM,20 nM,13,10 nM
CC[C@H]1C[C@@H]2CC[C@@H](O2)[C@@H](C)C(=O)O[C@H](C)C[C@H]2CC[C@H](O2)[C@H](C)C(=O)O[C@@H](C)C[C@@H]2CC[C@@H](O2)[C@@H](C)C(=O)O[C@H](C)C[C@H]2CC[C@H](O2)[C@H](C)C(=O)O1 [MONACTIN],–,130 nM,20 nM,6.5,10 nM
C=C1NC(=O)[C@H]([C@H](C)OC)N(C)C1=O,50000 nM,–,–,–,–
C[C@@H]1C[C@H]2CC[C@H](O2)[C@H](C)C(=O)O[C@@H](C)C[C@@H]2CC[C@@H](O2)[C@@H](C)C(=O)O[C@H](C)C[C@H]2CC[C@@H](O2)[C@H](C)C(=O)O[C@@H](C)C[C@@H]2CC[C@@H](O2)[C@@H](C)C(=O)O1 [NONACTIN],–,160 nM,260 nM,–,190 nM
